Assay outcomes: PubChem BioAssay, several laboratories
DAGLB inh: DAGLB lipase inhibitors, primary screen, biochemical, fluorescence, HTS. Diacylglycerol lipase-beta (Homo sapiens), Q8NCG7. HEK293T DAGLB membrane lysate, EnzChek fluorogenic substrate. inhibition, % at 5.17 µM. 0.059% of 340,000 active. AID 504411, 2011; in the data active means inhibition above about 34%;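 further: 0% = enzyme with vehicle and 100% = wells lacking enzyme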
MPTP block: mitochondrial permeability transition pore inhibitors, primary screen, biochemical, isolated mouse mitochondria, absorbance. Ca2+ swelling absorbance, 30 min. inhibition, % at 10 µM. 1.4% of 360,000 active. AID 602449, 2012;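 active means inhibition of 50% or more, scaled per plate between neutral and stimulator controls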;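 further: 0% = DMSO wells given calcium and 100% = 1 mM EGTA wells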
GPR7 antagonist: GPR7 receptor antagonists, primary screen, cell-based, fluorescence, single concentration; GPR7-expressing cells, fluorescence antagonist assay; Neuropeptides B/W receptor type 1 (Homo sapiens), P48145; 1.1% of 290,000 active; AID 1861, 2009; inhibition, % at 4.4 µM; in the data active means inhibition above about 16%, passing the limit was not always enough;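 further: cells stimulated with the agonist NPW; 0% = agonist with vehicle and 100% = vehicle without agonist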
Target sequence (P48145 whole entry, looked up): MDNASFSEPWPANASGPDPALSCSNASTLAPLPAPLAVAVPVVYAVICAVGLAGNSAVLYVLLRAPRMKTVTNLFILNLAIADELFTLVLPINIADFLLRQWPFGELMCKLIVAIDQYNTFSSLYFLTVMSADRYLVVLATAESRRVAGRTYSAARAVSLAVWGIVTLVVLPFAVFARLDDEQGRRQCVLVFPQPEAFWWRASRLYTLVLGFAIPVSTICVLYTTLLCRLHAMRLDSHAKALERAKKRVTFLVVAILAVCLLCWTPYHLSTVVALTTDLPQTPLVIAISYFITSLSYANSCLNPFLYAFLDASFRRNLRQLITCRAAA
TAAR1 ag: human TAAR1 agonists, primary screen, Fluo-8 calcium fluorescence, CHO RD-HGA16 cells; vehicle wells 0%, saturating PEA agonist 100%; activation, % at 3 µM; 0.99% of 360,000 active;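 active means activation above the mean activation of all test compounds in the run plus 3 SD, cut at about 38% in these data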
Target sequence (Q96RJ0 whole entry, looked up): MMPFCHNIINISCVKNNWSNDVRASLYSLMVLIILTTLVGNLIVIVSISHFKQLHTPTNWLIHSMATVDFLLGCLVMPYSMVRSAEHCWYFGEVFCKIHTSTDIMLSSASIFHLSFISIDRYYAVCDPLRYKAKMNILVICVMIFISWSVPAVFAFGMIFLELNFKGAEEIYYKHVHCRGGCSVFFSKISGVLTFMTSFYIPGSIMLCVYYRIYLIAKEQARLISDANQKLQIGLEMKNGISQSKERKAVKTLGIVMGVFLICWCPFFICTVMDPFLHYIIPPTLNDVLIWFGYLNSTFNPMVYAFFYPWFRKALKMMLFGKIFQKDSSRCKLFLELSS
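Benchmarks: low control DMSO, high control PEA (EC100); System: CHO RD-HGA16 cells carrying human TAAR1 plus Gα16; Detection: Fluo-8 fluorescence, 5 s baseline then 140 s kinetic read; Schedule: 17-24 h plating, Fluo-8 75 min 37 °C, 30 min RT; Read-out basis: % activation from peak over basal fluorescence ratio, DMSO-to-PEA scaled.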
TAAR1 antagonist: human TAAR1 antagonists, primary screen, Fluo-8 calcium fluorescence, CHO RD-HGA16 cells; Trace amine-associated receptor 1 (Homo sapiens), Q96RJ0; antagonist; inhibition, % at 3 µM; 1.5% of 360,000 active;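 active means inhibition above a per-plate cutoff, the mean inhibition of test compounds on that plate plus 3 SD, cut at about 49% in these data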;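 further: 0% = DMSO plus EC80 beta-PEA response and 100% = DMSO alone without agonist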
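Test system: RD-HGA16 CHO cells with stable hTAAR1 and Gα16 / Probe or stimulus: EC80 β-phenethylamine stimulus / Times: seeding 17-24 h prior, 75-min 37 °C, 30-min RT dye loading / Detection: Fluo-8 calcium-sensitive fluorescence / Read-out basis: % inhibition scaled between DMSO and EC80 PEA controls / Repeats: singlicate, one well per test compound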
TAAR1 ag confirm: human TAAR1 agonists, retest of hits, confirmation, Fluo-8 calcium fluorescence, CHO RD-HGA16 cells; activation, % at 3 µM; shares compounds with TAAR1 ag; scaled: DMSO 0%, maximal phenethylamine 100%; 82% of 2,400 active;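 active means activation above a cutoff set at the run's mean compound activation plus 3 SD, cut at about 39% in these data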
Ga16 nonsel ag: nonselective calcium mobilization agonists, CHO-Ga16 cells, counter-screen for hTAAR1 agonist project, cell-based, fluorescence, CHO-Ga16 parental line; shares compounds with TAAR1 ag; Fluo-8 calcium fluorescence; normalized to maximal ATP response, DMSO zero; activation, % at 3 µM; 50% of 2,400 active; AID 651787, 2012;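 active means activation above the run cutoff, the mean activation over all tested wells plus 3 SD, cut at about 12% in these data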;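 further: 0% = DMSO wells and 100% = maximal ATP response on the peak over basal ratio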
TAAR1 desens: TAAR1 desensitization by agonist hits, confirmation, counter-screen for TAAR1 agonist project, cell-based, fluorescence, tachyphylaxis; shares compounds with TAAR1 ag; CHO RD-HGA16 hTAAR1, Fluo-8 calcium, beta-PEA response inhibition; inhibition, % at 3 µM; 46% of 2,400 active; AID 651951, 2012;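 active means inhibition above the run cutoff, the mean inhibition of all test compounds plus 3 SD, cut at about 49% in these data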;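 further: beta-PEA stimulus applied at its EC80; loss of beta-PEA calcium signal after compound pretreatment read as receptor desensitization; 0% = DMSO with beta-PEA at EC80 and 100% = DMSO alone without agonist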
Ga16 nonsel ant: inhibition of ATP-evoked calcium response in CHO-Ga16 cells, counter-screen for TAAR1 agonist project, cell-based, fluorescence. 39% of 2,400 active. inhibition, % at 3 µM. CHO-Ga16 ATP-induced calcium, Fluo-8 fluorescence. shares compounds with TAAR1 ag;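 active means inhibition above the plate's mean compound inhibition plus 3 SD, computed per plate, cut at about 22% in these data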;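 further: 0% = EC80 ATP with DMSO and 100% = DMSO wells without ATP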
Active calls of the source: *. Sampled rows, rich in hits. Any-hit rate of the full collection: about 4%.

Results for CCc1ccc(OCC(=O)NNC(=O)c2cc3ccccc3o2)cc1 ?
DAGLB inh: -1.3; MPTP block: -0.3; GPR7 antagonist: -17.2; TAAR1 ag: 75.1*; TAAR1 antagonist: 71.2*; TAAR1 ag confirm: 15.3; Ga16 nonsel ag: 4.9; TAAR1 desens: 6.4; Ga16 nonsel ant: 10.8

What do the screens show for `O=S1(=O)N[C@@H](Cc2ccccc2)COc2cc(N3CCN(Cc4ccccc4F)CC3)ccc21`?
MPTP block: 0.6; TAAR1 ag: 1.7; TAAR1 antagonist: -11.5

What do the screens show for `Nc1sccc1C(=O)NCc1ccccc1`?
MPTP block: 0.8; TAAR1 ag: 18.1; TAAR1 antagonist: -9.6

Results for Cc1nn(C)cc1C=NCCOCc1ccccc1 ?
DAGLB inh: -0.9; MPTP block: -0.3; GPR7 antagonist: -4.6; TAAR1 ag: 43.7*; TAAR1 antagonist: 7.2; TAAR1 ag confirm: 66.1*; Ga16 nonsel ag: 3.1; TAAR1 desens: 11.9; Ga16 nonsel ant: -4.7

What do the screens show for `O=C(NCC(c1ccco1)N1CCc2ccccc2C1)c1ccc(F)cc1` (centres undefined)?
DAGLB inh: -3.7; MPTP block: -0.8; TAAR1 ag: 46.2*; TAAR1 antagonist: -17.7; TAAR1 ag confirm: 19.4; Ga16 nonsel ag: 0.6; TAAR1 desens: 0.9; Ga16 nonsel ant: 10.9

Results for C=CCN=C1NC(c2cccc(C(F)(F)F)c2)C(C(=O)OC)=C(C)N1Cc1ccccc1C(F)(F)F (centres undefined) ?
TAAR1 ag: 3.7; TAAR1 antagonist: -3.0

How did Cc1ccc2nc3sc(C(=O)N4CCCc5ccccc54)c(N)c3cc2c1 do in these assays?
DAGLB inh: 0.8; MPTP block: 7.9; GPR7 antagonist: -4.2; TAAR1 ag: 15.6; TAAR1 antagonist: 25.9

How did CN(C)CCCN(C(=O)c1ccc(S(=O)(=O)N2CCCCCC2)cc1)c1nc2ccc(F)cc2s1 do in these assays?
DAGLB inh: 1.9; MPTP block: 0.4; GPR7 antagonist: 17.6; TAAR1 ag: 66.9*; TAAR1 antagonist: 16.3; TAAR1 ag confirm: 67.6*; Ga16 nonsel ag: 30.2*; TAAR1 desens: 38.3; Ga16 nonsel ant: 20.0

How did CCC(CC)C(=O)Nc1cccc(C(=O)Nc2ccc(OC)cc2[N+](=O)[O-])c1 do in these assays?
DAGLB inh: -4.0; MPTP block: 0.2; GPR7 antagonist: 0.8; TAAR1 ag: 78.2*; TAAR1 antagonist: 77.2*; TAAR1 ag confirm: 45.0*; Ga16 nonsel ag: 5.9; TAAR1 desens: 38.3; Ga16 nonsel ant: 12.5

Results for Cc1c(C(=O)O)sc(S(=O)(=O)N2CCN(C(=O)CCc3ccccc3)CC2)c1C(=O)O ?
DAGLB inh: -1.6; MPTP block: 0.1; TAAR1 ag: 5.5; TAAR1 antagonist: -41.4

How did CC1(C)CC(=O)C(C=NCCc2ccc(O)cc2)=C(O)C1 do in these assays?
DAGLB inh: -0.1; MPTP block: -0.1; GPR7 antagonist: -8.6; TAAR1 ag: 66.2*; TAAR1 antagonist: 31.7; TAAR1 ag confirm: 106.2*; Ga16 nonsel ag: -0.5; TAAR1 desens: 79.3*; Ga16 nonsel ant: -3.7

How did OCc1cccc[n+]1Cc1ccccc1 do in these assays?
DAGLB inh: -1.8; MPTP block: 1.2; TAAR1 ag: 0.5; TAAR1 antagonist: -15.1

What do the screens show for `COc1ccc(CCNCc2ccc(OCc3ccc(Cl)nc3)c(OC)c2)cc1OC`?
DAGLB inh: -1.1; MPTP block: 1.3; GPR7 antagonist: 4.0; TAAR1 ag: 10.1; TAAR1 antagonist: 16.4

What do the screens show for `C[C@@H]1CN([C@@H](C)CO)S(=O)(=O)c2ccc(Br)cc2O[C@H]1CN(C)C(=O)C1CCOCC1`?
DAGLB inh: -0.1; MPTP block: -1.1; TAAR1 ag: 7.1; TAAR1 antagonist: 19.8

What do the screens show for `CCNc1ccc2noc3c2c1C(=O)c1ccccc1-3`?
DAGLB inh: -450.6; MPTP block: 9.5; GPR7 antagonist: -3.5; TAAR1 ag: 318.5*; TAAR1 antagonist: 89.5*; TAAR1 ag confirm: 113.8*; Ga16 nonsel ag: 127.2*; TAAR1 desens: 65.8*; Ga16 nonsel ant: 65.7*

How did COc1ccc(C(=O)NNC(=S)NC(=O)c2ccco2)cc1 do in these assays?
DAGLB inh: 3.2; MPTP block: -0.5; GPR7 antagonist: -8.6; TAAR1 ag: 58.8*; TAAR1 antagonist: 12.8; TAAR1 ag confirm: 66.0*; Ga16 nonsel ag: 38.6*; TAAR1 desens: 15.8; Ga16 nonsel ant: 13.1

What do the screens show for `CCCc1cc(=O)[nH]c(SCC(=O)c2ccc3c(c2)NC(=O)CO3)n1`?
DAGLB inh: 1.5; MPTP block: 0.4; GPR7 antagonist: -4.7; TAAR1 ag: 53.6*; TAAR1 antagonist: 4.8; TAAR1 ag confirm: 4.5; Ga16 nonsel ag: 6.8; TAAR1 desens: -2.3; Ga16 nonsel ant: 5.5

How did CN(C)c1ccc(/C=C2\SC(N3CCCCC3)=NC2=O)cc1 do in these assays?
DAGLB inh: -2.8; MPTP block: -0.2; GPR7 antagonist: -7.9; TAAR1 ag: 4.3; TAAR1 antagonist: -7.7

Results for COc1ccc(NC(=O)/C(C#N)=C\c2ccc(N3CCOCC3)o2)cc1 ?
DAGLB inh: -36.4; MPTP block: 1.7; GPR7 antagonist: 9.6; TAAR1 ag: 135.2*; TAAR1 antagonist: 75.8*; TAAR1 ag confirm: 49.1*; Ga16 nonsel ag: 60.3*; TAAR1 desens: 64.6*; Ga16 nonsel ant: 61.9*

How did O=C(NCc1ccco1)c1[nH]c(C(F)(F)F)nc1-c1ccccc1 do in these assays?
MPTP block: -1.7; TAAR1 ag: 7.2; TAAR1 antagonist: -23.5
